What was measured:
[1] = tested on: Felis catus; assay: Vagal response in anesthetized cats; format: functional
How it was run: (§1)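 Chloralose-anesthetized, ventilated cats kept at 37-38 °C. Nerve stimulated for 10 s every 5 min at 20 Hz, 0.5 ms, supramaximal 10-15 V. Heart rate from the ECG and arterial pressure via a femoral cannula used as the vagal read-out.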

[2] = tested on: Felis catus; assay: Blockade duration is the time from injection to 95% control in anesthetized cats; format: functional
How it was run: (§2)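 Cats kept under chloralose anesthesia, with supplemental iv doses as needed. Trachea cannulated and ventilated with room air at 20 mL/kg and 20 strokes/min. Arterial pressure taken from a right femoral artery cannula, and heart rate from the ECG. Core temperature held at 37-38 °C by radiant heat.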

[3] = tested on: Felis catus; assay: Effective dose for anesthetized cats; format: functional; how it was run: as §2
[4] = tested on: Felis catus; assay: Blockade duration is the time from injection to 95% control in anesthetized cats; Range is 8-12 min; format: functional; how it was run: as §2
[5] = tested on: Felis catus; assay: Effective dose for anesthetized cats; Range is 0.12-0.20 mg/Kg; format: functional; how it was run: as §2
[6] = tested on: Felis catus; assay: Vagal response in anesthetized cats; '++++' means significant inhibition in the absence of neuromuscular blockade; format: functional, organism-based
How it was run: (§3)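 Anesthetized cats given supplemental iv α-chloralose as needed, tracheally cannulated and ventilated with room air (20 mL/kg, 20 strokes/min), core temperature held at 37–38 °C. Right vagus crushed distal to the nodose ganglia and stimulated for 10 s every 5 min (20 Hz, 0.5 ms, 10–15 V supramaximal). Femoral arterial pressure recorded; heart rate taken from the ECG.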

[7] = tested on: Felis catus; assay: Effective dose for anesthetized cats; Range is 4-7 mg/Kg; format: functional
[8] = tested on: Felis catus; assay: Vagal response in anesthetized cats; '++ ' means significant inhibition at ED95 or slightly higher doses; format: functional, organism-based; how it was run: as §1
[9] = tested on: Felis catus; assay: Blockade duration is the time from injection to 95% control in anesthetized cats; Range is 7-8 min; format: functional; how it was run: as §2
[10] = tested on: Felis catus; assay: Vagal response in anesthetized cats; '+++ ' means significant inhibition at doses that produce neuromuscular blockade; format: functional, organism-based; how it was run: as §3
[11] = tested on: Felis catus; assay: Blockade duration is the time from injection to 95% control in anesthetized cats; Range is 12-13 min; format: functional
[12] = tested on: Felis catus; assay: Effective dose for anesthetized cats; Range is 0.3-0.4 mg/Kg; format: functional
[13] = tested on: Felis catus; assay: Neuromuscular blocking property by neostigmine reversal in anesthetized cats at dose of 0.55 mg/Kg; Not recorded; format: functional, organism-based
[14] = tested on: Felis catus; assay: Blockade duration is the time from injection to 95% control in anesthetized cats; Range is 8-9 min; format: functional; how it was run: as §2
[15] = tested on: Felis catus; assay: Effective dose for anesthetized cats; Range is 0.5-0.7 mg/Kg; format: functional; how it was run: as §2
[16] = tested on: Felis catus; assay: Vagal response in anesthetized cats; '++++ ' means significant inhibition in the absence of neuromuscular blockade; format: functional, organism-based; how it was run: as §1
[17] = tested on: Felis catus; assay: Effective dose for anesthetized cats; Range is 0.7-0.8 mg/Kg; format: functional; how it was run: as §2
[18] = tested on: Felis catus; assay: Effective dose for anesthetized cats; Range is 0.3-0.5 mg/Kg; format: functional; how it was run: as §2

COc1ccc(C[C@@H]2c3cc(OC)c(OC)cc3CC[N+]2(C)CCC(=O)OCCCCCOC(=O)CC[N+]2(C)CCc3cc(OC)c(OC)cc3[C@H]2Cc2ccc(OC)c(OC)c2)cc1OC.O=S(=O)([O-])c1ccccc1.O=S(=O)([O-])c1ccccc1 (some centres not stated)
Vagal response [1]: 0 | Blockade duration [2]: 14.6 min | ED95 [3]: 0.16 mg/kg

COc1ccc(C[C@@H]2c3cc(OC)c(OC)cc3CC[N+]2(C)CCC(=O)OCCCCCCOC(=O)CC[N+]2(C)CCc3c(cc(OC)c(OC)c3OC)C2)cc1OC.[I-].[I-] (some centres not stated)
Vagal response [1]: 0 | Blockade duration [4]: 12 min | ED95 [5]: 0.12 mg/kg

C=CC[N+]1(CCCCCCCCCOC(=O)CC[N+]2(C)CCC34c5c6ccc(OC)c5OC3[C@@H](OC)C=CC4[C@H]2C6)CCc2cc(OC)c(OC)cc2[C@H]1Cc1ccc(OC)c(OC)c1.[Br-].[Br-] (some centres not stated)
Vagal response [6]: significant inhibition in the absence of neuromuscular blockade | Blockade duration [2]: 3 min | ED95 [7]: 4 mg/kg

COc1ccc(C[C@@H]2c3cc(OC)c(OC)cc3CC[N+]2(C)CCCCCCCCCCCOC(=O)CC[N+]2(C)CCc3cc(OC)c(OC)cc3C2)cc1OC.[I-].[I-] (some centres not stated)
Vagal response [8]: significant inhibition at ED95 or slightly higher doses | Blockade duration [9]: 8 min | ED95 [3]: 0.3 mg/kg

COc1ccc(C[C@@H]2c3cc(OC)c(OC)cc3CC[N+]2(C)CCCCCCCCCOC(=O)CC[N+]2(C)CCC34c5c6ccc(OC)c5OC3[C@@H](OC)C=CC4[C@H]2C6)cc1OC.[I-].[I-] (some centres not stated)
Vagal response [10]: significant inhibition at doses that produce neuromuscular blockade | Blockade duration [11]: 13 min | ED95 [12]: 0.3 mg/kg

COc1ccc(C[C@@H]2c3cc(OC)c(OC)cc3CC[N+]2(C)CCCCCCCCCOC(=O)CC[N+]2(C)CCc3cc(OC)c(OC)cc3[C@H]2Cc2ccc(OC)c(OC)c2)cc1OC.[I-].[I-] (some centres not stated)
Vagal response [1]: 0 | Blockade duration [2]: 15 min | ED95 [3]: 0.1 mg/kg | Neostigmine reversal [13]: Not recorded

COc1ccc(C[C@@H]2c3cc(OC)c(OC)cc3CC[N+]2(C)CCCCCCCCCCCOC(=O)CC[N+]2(C)CCc3cc(OC)c(OC)c(OC)c3C2)cc1OC.[I-].[I-] (some centres not stated)
Vagal response [8]: significant inhibition at ED95 or slightly higher doses | Blockade duration [2]: 8 min | ED95 [12]: 0.3 mg/kg

COc1ccc(C[C@@H]2c3cc(OC)c(OC)cc3CC[N+]2(C)CCCCCCCCCCCOC(=O)CC[N+]2(C)CCc3c(cc(OC)c(OC)c3OC)C2)cc1OC.[I-].[I-] (some centres not stated)
Vagal response [8]: significant inhibition at ED95 or slightly higher doses | Blockade duration [14]: 9 min | ED95 [15]: 0.5 mg/kg

COc1ccc(C[C@@H]2c3cc(OC)c(OC)cc3CC[N+]2(C)CCCCOC(=O)CCCCOC(=O)CC[N+]2(C)CCc3cc(OC)c(OC)c(OC)c3C2)cc1OC.[I-].[I-] (some centres not stated)
Vagal response [10]: significant inhibition at doses that produce neuromuscular blockade | Blockade duration [2]: 8 min | ED95 [3]: 0.5 mg/kg

C=CC[N+]1(CCC(=O)OCCCCCCCCC[N+]2(CC=C)CCc3cc(OC)c(OC)cc3[C@H]2Cc2ccc(OC)c(OC)c2)CCc2c(cc(OC)c(OC)c2OC)C1.[Br-].[Br-] (some centres not stated)
Vagal response [16]: significant inhibition in the absence of neuromuscular blockade | Blockade duration [9]: 8 min | ED95 [17]: 0.7 mg/kg

COc1ccc(C[C@@H]2c3cc(OC)c(OC)cc3CC[N+]2(C)CCCCCCCCCOC(=O)CC[N+]2(C)CCc3c(cc(OC)c(OC)c3OC)C2)cc1OC.[I-].[I-] (some centres not stated)
Vagal response [8]: significant inhibition at ED95 or slightly higher doses | Blockade duration [2]: 10 min | ED95 [3]: 0.26 mg/kg

COc1cc2c(c(OC)c1OC)C[N+](C)(CCC(=O)OCCCCCCOC(=O)CC[N+]1(C)CCc3cc(OC)c(OC)c(OC)c3C1)CC2.[I-].[I-] (configuration not stated)
Vagal response [8]: significant inhibition at ED95 or slightly higher doses | Blockade duration [2]: 8 min | ED95 [18]: 0.3 mg/kg

From ChEMBL document CHEMBL1129082, “Approaches to short-acting neuromuscular blocking agents: nonsymmetrical bis-tetrahydroisoquinolinium mono- and diesters” (1996)
